In ChEMBL document CHEMBL3124909, “Heat shock protein 70 inhibitors. 2. 2,5'-thiodipyrimidines, 5-(phenylthio)pyrimidines, 2-(pyridin-3-ylthio)pyrimidines, and 3-(phenylthio)pyridines as reversible binders to an allosteric site on heat shock protein 70” (J Med Chem, 2014):
Active and inactive are the calls of the source. No cut-off for these calls is given here.

Columns and labels:
MOLM-13 [1] = assay: Induction of apoptosis in human MOLM13 cells assessed as caspase 3/7 activation after 16 hrs by fluorescence assay; assay type: functional, cell-based
Outline: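 MOLM-13 cells at 30000/well in RPMI, held up to 24 h (37 °C, 5% CO2), then exposed 16 h to compound or DMSO. Buffer with 10 mM HEPES pH 7.5, 2 mM EDTA, 0.1% CHAPS and 25 μM Z-DEVD-R110 substrate added; fluorescence read once signal stabilized. Percent apoptotic increase calculated relative to control cells.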

SK-BR-3 [2] = assay: Inhibition of HSP70 in human SKBR3 cells assessed as HER2 degradation by Western blotting analysis; assay type: cell-based
Outline: (§1)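 Cells (SKBr3, MDA-MB-468, MiaPaCa-2 in DME/F12; MOLM-13 in RPMI; 10% FBS) grown to 60–70% confluence, then given inhibitor or DMSO. Lysis in 50 mM Tris pH 7.4, 150 mM NaCl, 1% NP-40. Protein measured by BCA, and client proteins or cleaved PARP detected by immunoblotting with peroxidase-conjugated secondary antibody.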

[3] = Cytotoxicity against human SKBR3 cells after 72 hrs by alamar blue assay; assay type: functional, SK-BR-3
Outline: (§2)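 Alamar Blue (resazurin) viability assay: attached cells (SKBr3) plated at 8000/well, suspension cells (Kasumi-1) at 20000/well, left 24 h at 37 °C, then drug added in triplicate for 72 h. Alamar Blue 50 μM added, fluorescence read 6 h later (ex 530, em 580 nm). Growth inhibition versus control corrected for time-zero population; IC50 = concentration giving 50% growth inhibition.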

SK-BR-3 [4] = assay: Inhibition of HSP70 in human SKBR3 cells assessed as Raf-1 degradation by Western blotting analysis; assay type: cell-based; outline: as §1
[5] = target: Heat shock protein HSP 90-beta (Homo sapiens) (UniProt P08238); assay: Displacement of GM-Cy3B from HSP90 in human SKBR3 cells after 24 hrs by fluorescence polarization assay; conditions: SK-BR-3
Kasumi 1 = assay: Cytotoxicity against human Kasumi-1 cells after 72 hrs by alamar blue assay; assay type: functional, cell-based; outline: as §2
SK-BR-3 [6] = assay: Induction of apoptosis in human SKBR3 cells assessed as c-PARP cleavage by Western blotting analysis; assay type: functional; outline: as §1
[7] = target: Receptor-type tyrosine-protein kinase FLT3 (Homo sapiens) (UniProt P36888); assay: Inhibition of HSP70 in human MOLM13 cells assessed as mutant FLT3 degradation at 1 to 20 uM by Western blotting analysis; assay type: cell-based; conditions: MOLM-13; outline: as §1
HEK293 [8] = assay: Inhibition of human HSP70 expressed in HEK293 cells assessed as inhibition of refolding of heat denatured luciferase at 10 uM incubated for 1 hr followed by heat treatment measured after 2 hrs by Western blotting analysis; assay type: cell-based
Outline: (§3)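 HEK293 cells cotransfected with C-terminal HA-luciferase plus N-terminal Flag-human Hsp70 or control vector. Two days later: cycloheximide 50 μg/mL, compound at 10 μM added just before 1 h at 45 °C, then recovery at 37 °C up to 2 h. Triton X-100 lysates cleared at 20000g; luciferase activity normalized to protein, expressed as % of pre-heat-shock activity; soluble proteins immunoblotted.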

HEK293 [9] = assay: Inhibition of HSP70 in HEK293 cells assessed as inhibition of refolding of heat denatured luciferase at 10 uM incubated for 1 hr followed by heat treatment measured after 2 hrs by Western blotting analysis; assay type: cell-based; conditions: Homo sapiens; outline: as §3
MIA PaCa-2 [10] = assay: Inhibition of HSP70 in human MIAPaCa2 cells assessed as Raf-1 degradation at 1 to 20 uM by Western blotting analysis; assay type: cell-based; outline: as §1
MDA-MB-468 [11] = assay: Inhibition of HSP70 in human MDA-MB-468 cells assessed as STAT-3 degradation at 0.5 to 25 uM by Western blotting analysis; assay type: cell-based; outline: as §1
MDA-MB-468 [12] = assay: Inhibition of HSP70 in human MDA-MB-468 cells assessed as Raf-1 degradation at 0.5 to 25 uM by Western blotting analysis; assay type: cell-based; outline: as §1
MOLM-13 [13] = assay: Inhibition of HSP70 in human MOLM13 cells assessed as STAT5 degradation at 1 to 20 uM by Western blotting analysis; assay type: cell-based; outline: as §1
[14] = tested on: Heat shock 70 kDa protein (Homo sapiens); assay: Inhibition of HSP70 in human SKBR3 cells assessed as inhibition of HSP70-HOP-HSP90 complex formation after 24 hrs by Western blotting analysis; conditions: SK-BR-3
MIA PaCa-2 [15] = assay: Inhibition of HSP70 in human MIAPaCa2 cells assessed as AKT degradation at 1 to 20 uM by Western blotting analysis; assay type: cell-based; outline: as §1
MIA PaCa-2 [16] = assay: Inhibition of HSP70 in human MIAPaCa2 cells assessed as STAT-3 degradation at 1 to 20 uM by Western blotting analysis; assay type: cell-based; outline: as §1
[17] = Homo sapiens, MOLM-13, 16 h, read-out: IC50
[18] = Homo sapiens, Kasumi 1, 72 h, read-out: IC50

Chain of Heat shock protein HSP 90-beta (Homo sapiens) (P08238 whole entry): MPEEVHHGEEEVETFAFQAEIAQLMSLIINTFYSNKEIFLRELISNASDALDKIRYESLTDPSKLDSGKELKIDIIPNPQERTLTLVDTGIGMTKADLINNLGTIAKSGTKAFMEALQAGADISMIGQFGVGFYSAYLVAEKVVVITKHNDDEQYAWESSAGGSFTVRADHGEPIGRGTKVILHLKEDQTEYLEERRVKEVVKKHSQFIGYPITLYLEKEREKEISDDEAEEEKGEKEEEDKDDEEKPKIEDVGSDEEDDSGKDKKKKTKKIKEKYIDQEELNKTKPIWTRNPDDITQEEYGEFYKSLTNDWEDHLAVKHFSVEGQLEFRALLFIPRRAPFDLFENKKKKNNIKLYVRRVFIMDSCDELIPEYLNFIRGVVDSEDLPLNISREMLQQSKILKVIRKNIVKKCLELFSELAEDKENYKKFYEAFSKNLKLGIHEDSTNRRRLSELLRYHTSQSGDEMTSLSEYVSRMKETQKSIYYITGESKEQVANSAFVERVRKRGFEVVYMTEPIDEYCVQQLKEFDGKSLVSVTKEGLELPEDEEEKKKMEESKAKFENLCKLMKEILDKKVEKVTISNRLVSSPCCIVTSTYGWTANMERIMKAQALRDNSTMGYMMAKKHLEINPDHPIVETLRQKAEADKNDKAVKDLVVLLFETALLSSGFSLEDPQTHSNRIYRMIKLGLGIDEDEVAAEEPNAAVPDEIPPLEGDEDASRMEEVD
Chain of Receptor-type tyrosine-protein kinase FLT3 (Homo sapiens) (P36888 whole entry): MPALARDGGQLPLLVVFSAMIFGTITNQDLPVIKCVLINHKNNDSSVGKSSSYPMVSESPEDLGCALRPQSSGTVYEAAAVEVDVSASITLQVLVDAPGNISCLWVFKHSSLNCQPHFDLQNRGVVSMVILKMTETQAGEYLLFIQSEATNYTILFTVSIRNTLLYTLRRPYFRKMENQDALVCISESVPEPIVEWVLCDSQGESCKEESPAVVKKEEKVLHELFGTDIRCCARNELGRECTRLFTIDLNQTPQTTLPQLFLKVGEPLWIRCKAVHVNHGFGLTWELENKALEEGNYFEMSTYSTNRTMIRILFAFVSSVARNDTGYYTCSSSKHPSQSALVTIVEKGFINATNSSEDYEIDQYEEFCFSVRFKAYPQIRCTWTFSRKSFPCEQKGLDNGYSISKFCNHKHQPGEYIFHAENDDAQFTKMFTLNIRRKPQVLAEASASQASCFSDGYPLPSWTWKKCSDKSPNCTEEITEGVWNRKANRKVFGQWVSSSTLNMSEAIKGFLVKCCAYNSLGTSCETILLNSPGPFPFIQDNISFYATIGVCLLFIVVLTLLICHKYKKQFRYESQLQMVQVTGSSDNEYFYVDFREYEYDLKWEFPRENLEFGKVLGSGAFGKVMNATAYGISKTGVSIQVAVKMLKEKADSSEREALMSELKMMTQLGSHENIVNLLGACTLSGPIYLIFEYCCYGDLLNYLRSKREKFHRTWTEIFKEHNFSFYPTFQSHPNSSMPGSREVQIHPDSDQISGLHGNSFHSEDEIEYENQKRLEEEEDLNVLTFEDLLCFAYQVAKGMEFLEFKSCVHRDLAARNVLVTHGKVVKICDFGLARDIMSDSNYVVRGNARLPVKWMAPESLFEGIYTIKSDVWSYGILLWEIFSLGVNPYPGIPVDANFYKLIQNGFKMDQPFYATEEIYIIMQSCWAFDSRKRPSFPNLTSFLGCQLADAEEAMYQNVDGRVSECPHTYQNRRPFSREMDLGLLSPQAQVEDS

Compound | IC50 (MOLM-13 [1]; [17]) | INH (SK-BR-3 [2]) | GI [3] | INH (SK-BR-3 [4]) | INH [5] | IC50 (Kasumi 1; [18]) | INH (SK-BR-3 [6]) | other results
CCOc1nc(N2CCN(C)CC2)nc(OCC)c1Sc1nc(N)cc(NC(=O)C2CC2)n1 | 95 µM | – | – | – | – | – | – | –
COc1nc(N2CCN(C)CC2)nc(OC)c1Sc1cccc(NC(=O)c2ccccc2)c1 | 8 µM | 7.5 µM | 8 µM | 10 µM | 497 µM | 8.1 µM | 7.5 µM | –
COc1nc(N2CCN(C)CC2)nc(OC)c1Sc1nccc(NC(C)=O)n1 | 150 µM | – | – | – | – | – | – | –
CN1CCN(c2ccc(Sc3cccc(NC(=O)CN)c3)c(O)n2)CC1 | > 250 µM | – | – | – | – | – | – | –
C=CCC(=O)Nc1cccc(Sc2c(OC)nc(N3CCN(C)CC3)nc2OC)c1 | 65 µM | – | – | – | – | – | – | –
CCOc1nc(N2CCN(C)CC2)nc(OCC)c1Sc1nc(N)cc(NC(=O)CC)n1 | 37 µM | 50 µM | 55 µM | 70 µM | > 250 µM | 51.4 µM | 80 µM | –
COc1nc(N2CCN(C)CC2)nc(OC)c1Sc1cccc(NC(=O)C2CCC2)c1 | 60 µM | 70 µM | 70 µM | 45 µM | > 250 µM | 47.2 µM | 75 µM | –
CN1CCN(c2ncc(Sc3cccc(NC(=O)C4CCCN4)c3)c(OCc3ccccc3)n2)CC1 (stereo not given) | 1.7 µM | – | – | – | – | 2.9 µM | – | –
Cc1nc(N2CCN(C)CC2)nc(C)c1Sc1nccc(NC(=O)c2ccco2)n1 | 32 µM | 25 µM | 30 µM | 25 µM | > 250 µM | 30.3 µM | 30 µM | –
Cc1nc(N2CCN(C)CC2)nc(C)c1Sc1nccc(NC(=O)C2CC2)n1 | 68 µM | – | – | – | – | 60.5 µM | – | –
COc1nc(N2CCN(C)CC2)nc(OC)c1Sc1nc(N)cc(NC(=O)CCN(C)C)n1 | 25 µM | 70 µM | – | 50 µM | > 500 µM | 14.7 µM | 75 µM | –
CN1CCN(c2ncc(Sc3cccc(NC(=O)CN)c3)c(-c3ccccc3)n2)CC1 | 25.2 µM | – | – | – | – | 20.8 µM | – | –
CN1CCN(c2ncc(Sc3cccc(NC(=O)c4ccccc4)c3)c(OCc3ccccc3)n2)CC1 | 4.1 µM | – | – | – | – | 3.1 µM | – | –
CCC(=O)Nc1ccnc(Sc2c(OC)nc(N3CCN(C)CC3)nc2OC)n1 | 142 µM | – | – | – | – | – | – | –
COc1nc(N2CCN(C)CC2)ccc1Sc1cccc(NC(=O)CN)c1 | 21 µM | – | – | – | – | 19.1 µM | – | –
CC(C)C(N)C(=O)Nc1cccc(Sc2cnc(N3CCN(C)CC3)nc2OCc2ccccc2)c1 (stereo not given) | 2.4 µM | – | – | – | – | 3.1 µM | – | –
C=CC(=O)Nc1cc(N)nc(Sc2c(OCC)nc(N3CCN(C)CC3)nc2OCC)n1 | – | 1 µM | 1.1 µM | 2.5 µM | > 500 µM | – | 1.5 µM | –

Compound | IC50 (MOLM-13 [1]; [17]) | INH (SK-BR-3 [2]) | GI [3] | INH (SK-BR-3 [4]) | INH [5] | IC50 (Kasumi 1; [18]) | INH (SK-BR-3 [6]) | other results
CCC(=O)Nc1cccc(Sc2c(OC)nc(N3CCN(C)CC3)nc2OC)c1 | 65 µM | 75 µM | 55 µM | 80 µM | > 500 µM | – | 75 µM | –
CN1CCN(c2ncc(Sc3cccc(NC(=O)CN)c3)c(OCc3ccccc3)n2)CC1 | 1.9 µM | 1.5 µM | 2.1 µM | 1.2 µM | > 500 µM | 2.3 µM | 1.5 µM | inhibition [7]: Active; inhibition (HEK293 [8]): Active; inhibition (HEK293 [9]): Active; inhibition (MIA PaCa-2 [10]): Active; inhibition (MDA-MB-468 [11]): Active; inhibition (MDA-MB-468 [12]): Active; inhibition (MOLM-13 [13]): Active; inhibition [14]: Dose-dependent effect; inhibition (MIA PaCa-2 [15]): Active; inhibition (MIA PaCa-2 [16]): Active
CCC(=O)Nc1ccnc(Sc2c(C)nc(N3CCN(C)CC3)nc2C)n1 | 98 µM | – | – | – | – | – | – | –
COc1nc(N2CCN(C)CC2)nc(OC)c1Sc1nc(N)cc(NC(C)=O)n1 | 165 µM | 125 µM | – | 150 µM | > 500 µM | – | 180 µM | –
CCC(=O)Nc1cccc(Sc2ccc(N3CCN(C)CC3)nc2OC)c1 | 39 µM | – | – | – | – | – | – | –
COc1nc(N2CCN(C)CC2)ccc1Sc1nccc(NC(=O)C2CC2)n1 | 63 µM | – | – | – | – | 58.5 µM | – | –
COc1nc(N2CCN(C)CC2)ccc1Sc1cccc(NC(=O)c2ccccc2)c1 | 20 µM | 19 µM | 20 µM | 20 µM | > 250 µM | 4.7 µM | 25 µM | –
COc1nc(N2CCN(C)CC2)ncc1Sc1cccc(NC(=O)CN)c1 | 13 µM | 18 µM | 15 µM | 15 µM | > 500 µM | 25.2 µM | 19 µM | –
CCCCCCCC(=O)Nc1cc(N)nc(Sc2c(OC)nc(N3CCN(C)CC3)nc2OC)n1 | > 50 µM | > 25 µM | – | > 25 µM | > 500 µM | – | >25 µM | –
CC(=O)Nc1cccc(Sc2cnc(N3CCN(C)CC3)nc2OCc2ccccc2)c1 | 10.2 µM | – | – | – | – | 5.2 µM | – | –
CC(N)C(=O)Nc1cccc(Sc2cnc(N3CCN(C)CC3)nc2OCc2ccccc2)c1 (stereo not given) | 2 µM | – | – | – | – | 4.8 µM | – | –
COc1nc(N2CCN(C)CC2)nc(OC)c1Sc1cccc(NC(=O)CN)c1 | 18 µM | 20 µM | 25 µM | 20 µM | > 500 µM | 22.5 µM | 40 µM | –
C=CC(=O)Nc1ccnc(Sc2c(C)nc(N3CCN(C)CC3)nc2C)n1 | – | 4 µM | 1.8 µM | 5 µM | > 500 µM | – | 5 µM | –
COc1nc(N2CCN(C)CC2)nc(OC)c1Sc1cccc(NC(=O)C2CCCCC2)c1 | – | – | – | – | – | – | – | IC50 (Kasumi 1; kasumi 1): ND(Insoluble); IC50 (MOLM-13 [1]; molm-13): ND(Insoluble)
CCC(=O)Nc1ccnc(Sc2ccc(N3CCN(C)CC3)nc2OC)n1 | 102 µM | – | – | – | – | – | – | –
CN1CCN(c2ncc(Sc3cccc(NC(=O)CN)c3)c(OCc3ccncc3)n2)CC1 | 7.8 µM | – | – | – | – | 10.7 µM | – | –
COc1nc(N2CCN(C)CC2)ccc1Sc1cccc(NC(=O)C2CC2)c1 | 32 µM | – | – | – | – | 36.4 µM | – | –
